In the library only some 1.8% were active in any assay of this set; here they are far more common.
STAT1 blocker = STAT1 signaling inhibition; NIH 3T3 STAT1-luciferase reporter, IFN-gamma, luminescence; inhibition, % at 5.5 µM; actives 0.35% (n = 200,000); AID 920;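 active = inhibition above a set limit, the mean inhibition across all tested compounds plus 3 SD, cut at about 34% in these data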;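 also: 0% = IFN-gamma with DMSO and 100% = IFN-gamma with 300 µM nifuroxazide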
STAT3 act = STAT3 signaling activation | U3A cells, IL-6 STAT3-luciferase reporter, luminescence; 100% = signal with IL-6 EC80 alone | activation (% of control), % at 5.6 µM | actives 0.91% (n = 190,000) | AID 871;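 active = activation above the screen-wide mean of compound activation plus 3 SD, cut at about 130% in these data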;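 also: 0% = background luminescence of wells with medium and substrate only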
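System – human U3A cells carrying STAT3-luciferase construct · Probe or stimulus – Interleukin-6, 33 ng/mL · Schedule – compound 1 h, then IL-6 6 h at 37 °C · Signal – luminescence from STAT3-driven luciferase reporter · Evaluation – percent of IL-6-only median luminescence · Benchmarks – IL-6-only high control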
STAT3 blocker = STAT3 signaling inhibition. U3A cells, IL-6 STAT3-luciferase reporter, luminescence; host cell line lacks STAT1. inhibition, % at 5.5 µM. actives 0.89% (n = 190,000). AID 862;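 active = inhibition above the mean inhibition across all screened compounds plus 3 SD, cut at about 44% in these data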;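 also: 0% = DMSO only wells and 100% = 100 µM nifuroxazide control wells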
PPC-1+TRAIL kill = kills PPC-1 cancer cells in the presence of TRAIL. PPC-1 cells + TRAIL, ATPLite viability luminescence. cell killing (% activity), % at 4 µM or 5 µM. actives 0.41% (n = 220,000);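 active = cell killing above 50% in the first pass at 4 µM, then a duplicate retest at 5 µM averaging 50% or more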;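 also: plate controls were cells with TRAIL plus DMSO for no effect and medium-only wells lacking cells for full effect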
C8 TRAIL sens = sensitizes caspase-8 expressing cells to TRAIL. NB7+C8 cells + TRAIL, ATPlite viability luminescence. inhibition (viability loss, TRAIL sensitization), % at 10 µM. actives 1% (n = 360,000). AID 624354;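 active = compounds causing at least 50% loss of cell viability in the single-dose screen, relative to plate controls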
Active calls of the source: *; . = no result given.

SMILES | STAT1 blocker | STAT3 act | STAT3 blocker | PPC-1+TRAIL kill | C8 TRAIL sens
CCOc1ccccc1C=C1CCc2ccccc2C1=O | . | . | . | . | 4
COc1ccccc1NC(=O)c1nc(S(=O)(=O)Cc2ccccc2)ncc1Cl | . | . | . | . | 94*
CC1CCc2c(sc(NC(=O)C3=COCCO3)c2C(N)=O)C1 (stereo not given) | . | . | . | . | 55*
Fc1cccc2sc(Nc3nnc(-c4ccccc4)o3)nc12 | -14 | 107 | 0 | 40 | 53*
Nc1nnc(SCC(=O)NNC(=O)c2ccccc2)s1 | . | . | . | . | -10
NC(Cc1ccc(Cl)cc1)c1csc(NC(=O)NCC2CCCCC2)n1 (stereo not given) | . | . | . | . | 86*
COC(=O)c1c[nH]c2c1-c1cc(C(=O)OCc3ccccc3)n(S(=O)(=O)c3ccc(C)cc3)c1C(=O)C2=O | . | . | . | . | 70*
O=C(COC(=O)c1cc(Br)ccc1O)NCCC1=CCCCC1 | . | . | . | . | -1
Cc1ccc(OC(C)C(=O)N(C)c2ccccc2)c([N+](=O)[O-])n1 (stereo not given) | . | . | . | . | -12
O=C(Nc1ccc2c(c1)OCCO2)c1cccc(Br)c1 | . | . | . | . | 50
C=C1C(=O)C=C2CN(C(=O)c3ccccc3)[C@@](Cc3ccc(F)cc3)(C(=O)OC)[C@@H]12 | 14 | 111 | -16 | 13 | 73*
COc1ccc(CS(=O)(=O)/C(Cl)=C(/Cl)C(=O)Nc2ccc(OC)nc2)cc1 | -27 | 108 | -4 | 16 | 90*
COc1ccccc1C(=O)NNC(=O)c1ccc(O)cc1 | . | . | . | . | 7
Cc1ccc(C(=O)Nc2nc3ccccc3c(=O)s2)cc1 | -28 | 85 | 21 | 40 | 61*
O=C(c1cc(-c2cccs2)nc2ccccc12)N1CCN(CCO)CC1 | . | . | . | . | 7
CC(C)(C)c1ccc(C(=O)Nc2cccc(S(=O)(=O)NC3=NCCC3)c2)cc1 | . | . | . | . | 86*
Cc1cc(C)c(C#N)c(Sc2ccccc2N)n1 | -43 | 168* | -77 | 23 | 4
Fc1ccc(-c2cn3cc(C(F)(F)F)cc(Cl)c3n2)cc1 | -43 | 174* | -75 | 24 | 20
COc1ccc(-c2cc(C(=O)N3CCN(c4ncccn4)CC3)c3ccccc3n2)cc1 | . | . | . | . | 64*
O=C1Nc2cc(C(=O)NCCCN3CCCC3)ccc2S/C1=C\c1ccccc1 | . | . | . | . | 11
COc1cc2ccccc2cc1C(=O)Nc1sc2c(c1C(N)=O)CCN(C(C)C)C2 | . | . | . | . | 83*
CN1/C(=C/C(=O)c2cccs2)Sc2ccccc21 | -44 | 163* | -70 | 46 | 57*
Nc1nc2ncc(CNc3ccc(C(=O)N[C@@H](CCC(=O)O)C(=O)O)cc3)nc2c(=O)[nH]1 | . | . | . | . | 7
O=C1[C@@H]2C(c3cccnc3)=NO[C@@H]2C(=O)N1c1ccc2ccccc2c1 | . | . | . | 6 | -1
O=C(N/N=C\c1ccc(-c2ccccc2[N+](=O)[O-])o1)C1COc2cc3ccccc3cc2O1 (stereo not given) | 13 | 110 | -1 | 10 | 6
SMILES | STAT1 blocker | STAT3 act | STAT3 blocker | PPC-1+TRAIL kill | C8 TRAIL sens
FC(F)(F)c1cccc(CC2CN(Cc3ccccc3)Cc3ccccc3N2c2cc(Cl)cc(Cl)c2)c1 (stereo not given) | . | . | . | . | 60*
CCC(=O)OCC(=O)c1c(N)n(Cc2ccccc2)c(=O)n(C)c1=O | 8 | 100 | 2 | 11 | 1
COCCCN=C1NN=C(c2cc(C)n(Cc3ccco3)c2C)CS1 | -26 | 98 | 3 | 24 | 11
CCOc1ccccc1NC(=O)c1cc(S(=O)(=O)NCc2ccco2)ccc1F | . | . | . | . | 3
CCOC(=O)CCc1c(C)c2ccc(OC3CCCCC3=O)cc2oc1=O (stereo not given) | . | . | . | . | -1
COc1ccc([C@H]2CC(=O)C=C(c3cccc(OC)c3OC)C2)cc1OC | . | . | . | . | -5
Nc1c(C(=O)c2ccc(Br)cc2)oc2ccccc12 | 0 | 121 | -24 | 9 | -1
COc1ccc(/C=N/NC(=O)CSCC(=O)Nc2ccccc2)cc1OC | -8 | 105 | -6 | 10 | 8
COc1ccc(-n2ncc3c(N4CCCCC4)ncnc32)cc1 | 72* | 13 | 107* | . | 89*
Cc1cc(Cl)ccc1NC(=O)c1ccc2c(c1)OCO2 | . | . | . | . | 4
O=C(Cc1ccc(Cl)cc1)NCC(=O)N1CCN(Cc2ccccc2)CC1 | . | . | . | . | 8
O=C1CCCCc2cc(O)c(O)cc21 | . | . | . | . | 14
CCC(C(=O)O/N=C(\N)c1ccc(C)cc1)c1ccccc1 (stereo not given) | -9 | 97 | 9 | 4 | 72*
CCc1cc2c(CN3CCN(CCO)CC3)cc(=O)oc2cc1O | -6 | 103 | -1 | 52* | -18
Cc1ccc(C(=O)O/N=C(\N)c2cccc([N+](=O)[O-])c2)cc1 | -53 | 108 | 1 | 20 | 56*
COc1cc2nc(Cl)nc(N3CCCCC3)c2cc1OC | -5 | 98 | 11 | . | -9
COc1ccc2nc(NC(=O)c3ccc([N+](=O)[O-])o3)sc2c1 | . | . | . | . | 54*
CC(C)c1ccc(COC(=O)CN2C(=O)NC3(CCCCC3C)C2=O)cc1 (stereo not given) | . | . | . | . | 12
C/C(=N\NC(=O)c1cccc(O)c1)c1cccc(NC(=O)c2ccc(F)cc2)c1 | . | . | . | . | 57*
COc1ccc(-n2c(-c3ccc(Br)cc3)c[n+]3c2CCc2ccccc2-3)cc1 | 25 | 39 | 72* | 34 | 40
Fc1ccc(-c2csc(Nc3ccccn3)n2)c(F)c1 | . | . | . | . | 57*
CCOC(=O)N1CCN(C(=O)C[C@@H]2C[C@@]3(C(=O)OC)CCCCC=C3N(Cc3ccccc3)C2=O)CC1 | . | . | . | . | 6
C=CCn1c(C)nnc1SCC(=O)Nc1oc(C)c2c(C)n[nH]c(=O)c12 | . | . | . | . | 0
CC1=NN(c2ccccc2)C(=O)/C1=C/c1c(O)n(-c2ccc(F)c(Cl)c2)[nH]c1=O | -47 | 166* | -86 | 10 | .
CC1CC(=O)C2=C(C1)Nc1ccccc1N=C2 (stereo not given) | 10 | 104 | -4 | -2 | 4
SMILES | STAT1 blocker | STAT3 act | STAT3 blocker | PPC-1+TRAIL kill | C8 TRAIL sens
O=C(CN1C(=O)NC2(CCCCC2)C1=O)Nc1ccc2c(c1)CCC2 | -22 | 134* | -34 | -19 | -2
CCCCN(C=O)c1c(CC)nc2c(OCC3CCCCC3)cccn12 | . | . | . | . | 8
Nc1c(-c2cccs2)cnc2c(-c3ccc(F)cc3)cnn12 | . | . | . | . | 61*
Cc1cccc(NCc2nc3ccccc3n2Cc2ccccc2)c1 | -4 | 98 | 8 | -14 | -6
O=[n+]1c2c(n([O-])c3c1CCC3)CCCC2 | -1 | 136* | -36 | 18 | 1
Cc1ccc(C)c(C(O)c2ncc(-c3ccc4ccccc4c3)[nH]2)c1 (stereo not given) | . | . | . | . | -15
O=C(N/N=C/c1cccnc1)c1ccc2c(c1)OCO2 | . | . | . | . | 50*
CCOC(=O)/C(=C\c1cccnc1)C(=O)c1cc(C(C)=O)c(Nc2ccccc2)s1 | -4 | 130 | -28 | 12 | 94*
COc1cc2nc(N3CCN(c4cc(C)ccc4C)CC3)nc(N)c2cc1OC | . | . | . | . | 57*
Cc1ccc(N2CCN(S(=O)(=O)c3c(C)nc4sccn4c3=O)CC2C)cc1 (stereo not given) | . | . | . | . | -5
O=C(CCCl)N1c2ccccc2C=Cc2ccccc21 | . | . | . | . | 7
CC(=O)NC(CC(=O)OC(C)C(=O)Nc1ccc(Cl)cn1)c1ccccc1 (stereo not given) | . | . | . | . | 1
COc1ccc(-c2csc(NC(=O)C3CCN(c4ncnc5sc(C)c(C)c45)CC3)n2)cc1OC | . | . | . | . | 69*

Bioassay records from PubChem BioAssay.
